Data on five compounds can be found in ChEMBL document CHEMBL3351346, “Design, synthesis, structure-function relationship, bioconversion, and pharmacokinetic evaluation of ertapenem prodrugs” (J Med Chem, 2014).

Molecules are shown by their SMILES. Bounds are passed on as bounds.

In data set [1] the test system is Rattus norvegicus. Description: Oral bioavailability in fasted Sprague-Dawley rat assessed as ertapenem level at 4.41 mg/kg dosed through intraduodenal route by LC-MS/MS method. Type of data set: ADME, organism-based. Conditions: in vivo. The procedure, abridged: (§1)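 After intraduodenal dosing, plasma over 8 h was analysed by LC-MS/MS. Bioavailability was calculated as dose-normalized AUC of ertapenem formed from the prodrug divided by dose-normalized AUC of ertapenem dosed iv. Vehicle was 30% Captisol or 0.5% methylcellulose.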

A short description of data set [2]: Stability in pH 7.4 phosphate buffer assessed as compound remaining at 50 uM after 3 hrs by LC-MS/MS method. Type of data set: physicochemical. The settings on record: read-out: Stability.
The subject of data set [3] is Canis familiaris. Description: Oral bioavailability in fasted Beagle dog assessed as assessed as ertapenem and monoetser metabolites level at 10 mg/kg dosed through intraduodenal route by LC-MS/MS method. The settings on record: in vivo. Type of data set: ADME, organism-based, Canis lupus familiaris. The procedure, abridged:
(§2)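 Total absorption followed intraduodenal dosing with LC-MS/MS of plasma over 8 h. It was calculated as the combined dose-normalized AUC of circulating parent prodrug, ertapenem and two monoesters, divided by dose-normalized AUC of ertapenem given iv. Vehicle was 30% Captisol or 0.5% methylcellulose.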

Data set [4] relates to Canis familiaris. The data set can be described thus: AUC (0 to 8 hrs) in fasted Beagle dog assessed as 8-OH, benzoate ester level at 10 mg/kg dosed through intraduodenal route by LC-MS/MS method. Conditions: in vivo, other. Also noted: time < 8 hr, dose 10 mg/kg, route intraduodenal. In kind it is ADME, organism-based, Canis lupus familiaris, Plasma. The procedure, abridged:
(§3)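 Prodrugs were given intraduodenally to bypass stomach acid. Plasma was sampled at intervals over 8 h, and parent prodrug, the two monoester metabolites and ertapenem were quantified by LC-MS/MS. The lower limit of quantitation was 5 nM. AUC(0–8) was used, and it differed from AUC(0–∞) by ±20%. Vehicles were 30% Captisol or 0.5% methylcellulose, as solution or suspension depending on compound.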

Data set [5] is described as follows: Stability in pH 2.0 simulated gastric fluid assessed as compound degradation to beta-lactam ring open products at 1 uM after 60 mins by LC-MS/MS method. Type of data set: ADME. The settings on record: read-out: Drug degradation. The procedure, abridged: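 Incubation was in simulated gastric fluid (SGF, pH 2.0) for 60 min, with loss to the β-lactam ring-opened product measured by LC-MS/MS.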

Data set [6] deals with Canis familiaris. Description: AUC (0 to 8 hrs) in fasted Beagle dog at 10 mg/kg dosed through intraduodenal route by LC-MS/MS method. In kind it is ADME, organism-based, Canis lupus familiaris, Plasma. Also on record: time < 8 hr, dose 10 mg/kg, route intraduodenal. The settings on record: in vivo, other, 8 h. A digest of the protocol:
as §3

Data set [7] deals with Rattus norvegicus. Description: Oral bioavailability in fasted Sprague-Dawley rat assessed as ertapenem and monoetser metabolites level at 4.41 mg/kg dosed through intraduodenal route by LC-MS/MS method. In kind it is ADME, organism-based. The settings on record: in vivo. A digest of the protocol: as §2
Data set [8] is described as follows: AUC (0 to 8 hrs) in fasted Sprague-Dawley rat at 4.41 mg/kg dosed through intraduodenal route by LC-MS/MS method. Also on record: time < 8 hr, dose 4.41 mg/kg, route intraduodenal. The settings on record: plasma. Type of data set: ADME, organism-based. The procedure, abridged: as §3
For data set [9], the system named is Canis familiaris. Description: Oral bioavailability in fasted Beagle dog assessed as ertapenem level at 10 mg/kg dosed through intraduodenal route by LC-MS/MS method. Type of data set: ADME, organism-based, Canis lupus familiaris. The settings on record: in vivo. The procedure, abridged:
as §1

The test system of data set [10] is Canis familiaris. The data set can be described thus: AUC (0 to 8 hrs) in fasted Beagle dog assessed as 8-OH, C-3 ester level at 10 mg/kg dosed through intraduodenal route by LC-MS/MS method. Type of data set: ADME, organism-based, Canis lupus familiaris, Plasma. Also noted: time < 8 hr, dose 10 mg/kg, route intraduodenal. The settings on record: in vivo, other. The procedure, abridged: as §3

The test system of data set [11] is Rattus norvegicus. The data set can be described thus: AUC (0 to 8 hrs) in fasted Sprague-Dawley rat assessed as 8-OH, C-3 ester level at 4.41 mg/kg dosed through intraduodenal route by LC-MS/MS method. Also noted: time < 8 hr, dose 4.41 mg/kg, route intraduodenal. Type of data set: ADME, organism-based, Plasma. Conditions: in vivo, other. A digest of the protocol:
as §3

A short description of data set [12]: Stability in pH 6.5 simulated gastrointestinal fluid assessed as compound remaining at 50 uM after 3 hrs by LC-MS/MS method. Type of data set: ADME. The settings on record: read-out: Stability. A digest of the protocol: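 Compounds at 50 μM were incubated in fasted-state simulated intestinal fluid (FaSSIF, pH 6.5) for over 3 h. Percent remaining was determined by LC-MS/MS.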

Data set [13] relates to Rattus norvegicus. Description: AUC (0 to 8 hrs) in fasted Sprague-Dawley rat assessed as ertapenem level at 4.41 mg/kg dosed through intraduodenal route by LC-MS/MS method. Conditions: in vivo, other. Also on record: time < 8 hr, dose 4.41 mg/kg, route intraduodenal. In kind it is ADME, organism-based, Plasma. A digest of the protocol:
as §3

For data set [14], the system named is Rattus norvegicus. The data set can be described thus: AUC (0 to 8 hrs) in fasted Sprague-Dawley rat assessed as 8-OH, benzoate ester level at 4.41 mg/kg dosed through intraduodenal route by LC-MS/MS method. Also noted: time < 8 hr, dose 4.41 mg/kg, route intraduodenal. Type of data set: ADME, organism-based, Plasma. The settings on record: in vivo, other. The procedure, abridged: as §3

The test system of data set [15] is Rattus norvegicus. The data set can be described thus: AUC (0 to 8 hrs) in fasted Sprague-Dawley rat assessed as 8-OH, benzoate ester level at 10 mg/kg dosed through intraduodenal route by LC-MS/MS method. Also noted: time < 8 hr, dose 10 mg/kg, route intraduodenal. In kind it is ADME, organism-based, Plasma. Conditions: in vivo, other, BLD = below limit of detection. A digest of the protocol:
as §3

The subject of data set [16] is Rattus norvegicus. The data set can be described thus: Oral bioavailability in fasted Sprague-Dawley rat assessed as ertapenem level at 10 mg/kg dosed through intraduodenal route by LC-MS/MS method. Type of data set: ADME, organism-based. Conditions: in vivo. A digest of the protocol: as §1
Data set [17] has as its system Rattus norvegicus. Description: AUC (0 to 8 hrs) in fasted Sprague-Dawley rat at 10 mg/kg dosed through intraduodenal route by LC-MS/MS method. In kind it is ADME, organism-based, Plasma. Also on record: time < 8 hr, dose 10 mg/kg, route intraduodenal. The settings on record: in vivo, other, 8 h, BLD = below limit of detection. A digest of the protocol: as §3
Data set [18] relates to Rattus norvegicus. The data set can be described thus: AUC (0 to 8 hrs) in fasted Sprague-Dawley rat assessed as 8-OH, C-3 ester level at 10 mg/kg dosed through intraduodenal route by LC-MS/MS method. In kind it is ADME, organism-based, Plasma. Also noted: time < 8 hr, dose 10 mg/kg, route intraduodenal. The settings on record: in vivo, other, BLD = below limit of detection. The procedure, abridged: as §3

Data set [19] relates to Rattus norvegicus. The data set can be described thus: Oral bioavailability in fasted Sprague-Dawley rat assessed as ertapenem and monoetser metabolites level at 10 mg/kg dosed through intraduodenal route by LC-MS/MS method. In kind it is ADME, organism-based. Conditions: in vivo. A digest of the protocol:
as §2

In data set [20] the test system is Rattus norvegicus. Description: AUC (0 to 8 hrs) in fasted Sprague-Dawley rat assessed as ertapenem level at 10 mg/kg dosed through intraduodenal route by LC-MS/MS method. Also on record: time < 8 hr, dose 10 mg/kg, route intraduodenal. Conditions: in vivo, other. Type of data set: ADME, organism-based, Plasma. The procedure, abridged: as §3
A short description of data set [21]: Stability in human plasma assessed as compound remaining at 50 uM at 37 degC after 60 mins by LC-MS/MS method. The settings on record: read-out: Stability. Type of data set: ADME, cell-free. A digest of the protocol: (§4)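 Prodrugs were incubated in rat or human plasma for 60 min. Disappearance of prodrug and concomitant appearance of ertapenem were followed by LC-MS/MS, and in selected cases monoesters from partial hydrolysis were also monitored. Ertapenem itself was incubated the same way as a control.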

The nature of data set [22]: Stability in rat plasma assessed as compound remaining at 50 uM at 37 degC after 60 mins by LC-MS/MS method. Type of data set: ADME, cell-free. The settings on record: read-out: Stability. The procedure, abridged:
as §4

The test system of data set [23] is Canis familiaris. The data set can be described thus: AUC (0 to 8 hrs) in fasted Beagle dog assessed as ertapenem level at 10 mg/kg dosed through intraduodenal route by LC-MS/MS method. In kind it is ADME, organism-based, Canis lupus familiaris, Plasma. Also on record: time < 8 hr, dose 10 mg/kg, route intraduodenal. The settings on record: in vivo, other. The procedure, abridged:
as §3

As usually defined, the AUC is the area under the concentration-time curve, a measure of exposure. In general, AUC(0-t) refers to exposure summed from dosing to a finite time, without extrapolation to infinity. High values mean high exposure, low ones low exposure. As to `CCOC(=O)C1=C(S[C@@H]2CN[C@H](C(=O)Nc3cccc(C(=O)OCC)c3)C2)[C@H](C)[C@@H]2[C@@H]([C@@H](C)O)C(=O)N12`, the F stood at 5% in data set [1], 31.3% in data set [3], 6.6% in data set [7] and 18.1% in data set [9]. For the same compound, the remaining at 3 h, 50 µM in data set [2] and in data set [12] was > 95% each time. In addition, the AUC in data set [4] was 3.3 µM·h; in [6] it was 5 µM·h; in data set [10], 2.2 µM·h; in [11] it was 0.1 µM·h; in data set [13], 1.5 µM·h; in data set [14], 0.4 µM·h. Moreover, the degraded at 1 h, 1 µM in data set [5] is > 25%. The same compound had an area under the curve AUC(0-t) at 8 h in data set [8] of 0.06 µM·h.

In the case of `C[C@@H](O)[C@H]1C(=O)N2C(C(=O)OCOC(=O)C(C)(C)C)=C(S[C@@H]3CN[C@H](C(=O)Nc4cccc(C(=O)OCOC(=O)C(C)(C)C)c4)C3)[C@H](C)[C@H]12`, the AUC result in data set [15] was “BLD”; in data set [17] it was “BLD”; in data set [4] (BLD = below limit of detection), “BLD”; in [6] (BLD = below limit of detection), “BLD”; in data set [10] it was < 0.1 µM·h; in [18] it was “BLD”. Also, the F in [16] worked out at 0.4%; in data set [3], 3.07%; in data set [9], 3%; in data set [19], 0.4%. For the same compound, the remaining at 3 h, 50 µM in data set [2] and in data set [12] was > 95% each time. In data set [5], the degraded at 1 h, 1 µM is > 25%.

On to `C[C@@H](O)[C@H]1C(=O)N2C(C(=O)OCc3oc(=O)oc3C(C)(C)C)=C(S[C@@H]3CN[C@H](C(=O)Nc4cccc(C(=O)OCc5oc(=O)oc5C(C)(C)C)c4)C3)[C@H](C)[C@H]12`, for which the exposure (AUC) was 0.2 µM·h in [20], “BLD” in [17], “BLD” in data set [6] (BLD = below limit of detection) and 0.2 µM·h in [23]. Further, the F in data set [16] was found to be 0.3%; in [3], 0.4%; in [9], 0.4%; in [19], 0.3%. The remaining at 3 h, 50 µM in data set [2] and in data set [12] was > 95% throughout. For the same compound, the degraded at 1 h, 1 µM in data set [5] was > 25%. Moreover, the remaining at 1 h, 50 µM in data set [21] turned out to be 10%; in [22], 0%.

Consider `CC(C)C(=O)OCOC(=O)C1=C(S[C@@H]2CN[C@H](C(=O)Nc3cccc(C(=O)OCOC(=O)C(C)C)c3)C2)[C@H](C)[C@@H]2[C@@H]([C@@H](C)O)C(=O)N12`, for which the AUC entry in [15] is “BLD”; in data set [20], 0.9 µM·h; in data set [17], “BLD”; in data set [4] (BLD = below limit of detection) it was “BLD”; in [6] (BLD = below limit of detection), “BLD”; in data set [10] (BLD = below limit of detection) it was “BLD”. Also, the AUC entry is “BLD” in data set [18] and 2.2 µM·h in [23]. In addition, the F was 1.8% in [16], 3.6% in data set [3], 3.6% in [9] and 1.8% in data set [19]. Further, the remaining at 3 h, 50 µM in data set [2] and in data set [12] was > 95% in each case. Also, the degraded at 1 h, 1 µM in data set [5] is > 25%. For the same compound, the remaining at 1 h, 50 µM in [21] came to 8%; in data set [22] it was 1%.

For `CC(C)C(=O)OCOC(=O)C1=C(S[C@@H]2CN[C@H](C(=O)Nc3cccc(C(=O)[O-])c3)C2)[C@H](C)[C@@H]2[C@@H]([C@@H](C)O)C(=O)N12.[Na+]`, the values for the AUC in data set [20], in data set [17] and in [18] were 0.7 µM·h, “BLD” and “BLD”, respectively. Moreover, the F in data set [16] and in data set [19] was 1.2% each time. The remaining at 3 h, 50 µM in data set [2] and in [12] was > 95% throughout. Besides, the degraded at 1 h, 1 µM in data set [5] is > 25%. Also, the remaining at 1 h, 50 µM came to 15% in data set [21] and 0% in [22].
